Bioassay records as filed in PubChem.
This is a sample that favours compounds with a hit; in the whole collection about 2.3% have one here.
Fam108B counter – mouse Fam108B serine hydrolase inhibitors, primary screen, counter-screen for RBBP9 inhibitor project, biochemical, fluorescence polarization | recombinant Fam108B, FP-Rh probe fluorescence polarization | inhibition, % at 9.51 µM | 300,000 compounds, 0.33% hits | AID 1947, 2009;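 active means inhibition above the screen mean inhibition plus 3 SD, computed separately per campaign, cut at about 18% in these data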;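 further: inhibitors lower polarization as less probe binds the enzyme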
PRMT1 inh – PRMT1 methyltransferase inhibitors, primary screen, biochemical, fluorescence polarization; recombinant PRMT1, activity-based probe fluorescence polarization; 370,000 compounds, 1.3% hits; AID 652257, 2013; Protein arginine N-methyltransferase 1 (Homo sapiens), Q99873; inhibition, % at 2.79 µM;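 active means inhibition above about 21% made by adding two undisclosed values, limit read from the data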
Target sequence (Q99873 whole entry, looked up): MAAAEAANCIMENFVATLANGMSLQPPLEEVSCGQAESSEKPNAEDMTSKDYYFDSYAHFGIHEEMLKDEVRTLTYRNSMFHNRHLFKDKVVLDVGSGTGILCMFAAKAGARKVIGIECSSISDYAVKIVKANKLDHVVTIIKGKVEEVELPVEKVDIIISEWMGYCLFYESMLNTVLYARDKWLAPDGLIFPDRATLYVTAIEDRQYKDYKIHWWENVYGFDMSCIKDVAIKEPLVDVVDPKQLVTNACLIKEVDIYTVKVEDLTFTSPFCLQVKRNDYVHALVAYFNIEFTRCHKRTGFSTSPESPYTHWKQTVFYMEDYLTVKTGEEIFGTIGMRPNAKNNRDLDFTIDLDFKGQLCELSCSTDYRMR
RBBP9 inh – human RBBP9 inhibitors, primary screen, biochemical, fluorescence polarization, FP-Rh probe, HTS; Serine hydrolase RBBP9 (Homo sapiens), O75884; recombinant RBBP9; inhibition, % at 7.94 µM; 220,000 compounds, 0.2% hits;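 active means inhibition above the campaign mean of all tested compounds plus 3 SD, cut at about 14% in these data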
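Test system – recombinant human RBBP9 · Input – RBBP9 2.5 µM in dispensing solution, pre-mixing · Medium – Tris buffer pH 8.0, NaCl, Pluronic · Schedule – preincubation 30 min plus labeling 45 min at 25 °C · Measured by – fluorescence polarization · Measure – % inhibition · Controls – DMSO and no-protein wells · Replicates – one well per compound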
PME-1 inh – PME-1 inhibitors via competitive probe labeling, primary screen, biochemical, fluorescence polarization, FP-Rh probe, HTS; Protein phosphatase methylesterase 1 (Homo sapiens), Q9Y570; recombinant PME-1; inhibition, % at 5.9 µM; 320,000 compounds, 0.53% hits;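 active means inhibition above the campaign mean of all compounds plus 3 SD, cut at about 26% in these data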;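 further: competitive labeling of PME-1 active site by serine hydrolase directed probe; inhibitors block probe labeling so polarization falls and inhibition rises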
GSTO1 inh – inhibitors of recombinant GSTO1, primary screen, counter-screen for RBBP9 inhibitor project, biochemical, fluorescence polarization. activity-based probe fluorescence polarization. 300,000 compounds, 1.1% hits. Glutathione S-transferase omega-1 (Homo sapiens), P78417. inhibition, % at 5.96 µM;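 active means inhibition above the campaign mean inhibition plus 3 SD, cut at about 35% in these data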
Target sequence (P78417 whole entry, looked up): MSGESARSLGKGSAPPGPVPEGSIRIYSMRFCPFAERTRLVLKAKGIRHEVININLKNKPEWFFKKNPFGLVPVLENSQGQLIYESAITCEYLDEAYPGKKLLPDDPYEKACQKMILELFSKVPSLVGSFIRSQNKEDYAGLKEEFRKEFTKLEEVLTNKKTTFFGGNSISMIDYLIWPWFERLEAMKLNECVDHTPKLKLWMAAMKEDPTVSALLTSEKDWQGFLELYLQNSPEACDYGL
PAD4 FP inh – human PAD4 inhibitors, primary screen, biochemical, fluorescence polarization, 1536-well format; Protein-arginine deiminase type-4 (Homo sapiens), Q9UM07; recombinant PAD4, RCA probe fluorescence polarization; inhibition, % at 6.36 µM; 330,000 compounds, 0.41% hits;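 active means percent inhibition above a cutoff equal to the mean of all tested compounds plus 3 SD, cut at about 15% in these data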
Fam108b confirm – mouse Fam108b serine hydrolase inhibitors, confirmation, counter-screen for RBBP9 inhibitor project, biochemical, fluorescence polarization, triplicate; inhibition, % at 9.51 µM; AID 1978, 2009; recombinant Fam108b, FP-Rh probe fluorescence polarization; 930 compounds, 44% hits; shares compounds with Fam108B counter;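 active means inhibition above a limit from the primary screen, the mean over all compounds plus 3 SD, cut at about 19% in these data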;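 further: inhibitors free the probe so polarization falls as inhibition rises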
Fam108b inh – inhibition of mouse Fam108b by HTS hits, late-stage follow-up, biochemical, gel-based ABPP, soluble recombinant form; shares compounds with Fam108B counter; fluorophosphonate probe; inhibition, % at 20 µM; 260 compounds, 44% hits; in the data active means inhibition above about 40%
GSTO1 confirm – GSTO1 inhibitor hit confirmation, counter-screen for RBBP9 inhibitor project, biochemical, fluorescence polarization, triplicate; shares compounds with GSTO1 inh; recombinant GSTO1, probe fluorescence polarization; inhibition, % at 5.96 µM; 2,400 compounds, 54% hits; AID 2176, 2009;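 active means inhibition above the primary screen's cutoff, its mean inhibition plus 3 SD, cut at about 35% in these data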;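 further: loss of polarization as inhibitors block binding of rhodamine sulfonate ester activity probe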
PAD4 FP conf – human PAD4 inhibitors, confirmation, biochemical, fluorescence polarization; inhibition, % at 6.36 µM; 1,200 compounds, 28% hits; recombinant PAD4, RCA probe fluorescence polarization; shares compounds with PAD4 FP inh;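 active means mean inhibition across replicates above the hit cutoff set by the earlier primary screen, cut at about 15% in these data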;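 further: inhibitors block active-site labeling by the probe so polarization falls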
Hits are given with their value; 0 = inactive; - = not tested or not shown.

SMILES	Fam108B counter	PRMT1 inh	RBBP9 inh	PME-1 inh	GSTO1 inh	PAD4 FP inh	Fam108b confirm	GSTO1 confirm	PAD4 FP conf	others
CCCCCCCCOc1ccc(C2OC34CCCCC3C(C#N)(C#N)C2(C#N)C(=N)O4)cc1 (centres undefined)	19	-	0	0	0	16	0	-	0
CNc1ccc(Br)cc(C(=O)/C=C/c2ccc3c(c2)OCO3)c1=O	18	25	0	0	55	0	0	0	-
CCCC(=O)Nc1sc2c(c1C#N)CCCCC2	69.7	0	0	0	0	0	0	-	-
COc1ccc(C(=O)NCc2cnn(C)c2C)cc1OC1CCN(C(C)C)CC1	0	0	-	0	0	0	-	-	-
COC(=O)c1sc2cc(C(F)(F)F)cnc2c1-c1cccnc1	0	0	0	0	0	0	-	-	-
Cc1cc(C(=O)O)ccc1-n1c(C)ccc1C	24	-	0	0	46	0	0	0	-
CC(C)=CCC1=C(OCC(=O)O)C(=O)c2ccccc2C1=O	23	0	0	0	89	28	0	85	0
O=C1c2cccc3c(O)ccc(c23)C(=O)N1Cc1ccccc1	28	174	0	0	0	40	28	-	50
Nc1c(C(=O)NC2CC2)sc2nc3c(c(-c4ccco4)c12)CC/C3=C/c1ccco1	33	-	0	0	62	0	0	37	-
O=C(CN1c2ccccc2S(=O)(=O)c2ccccc21)Nc1ccccc1F	0	0	-	0	0	0	-	-	-
Cc1ccc(NC(=O)CC2SC(=NC3CCCCC3)NC2=O)cc1 (centres undefined)	0	0	0	0	0	0	-	-	-
Cc1ccc(-n2c(SCC(N)=O)nnc2-c2cnccn2)cc1	0	0	0	0	0	0	-	-	-
Cc1cccc(-c2oc3ccccc3c2C#CCCCCO)c1	0	0	-	0	0	0	-	-	-
Oc1c(Br)cc(C=Nc2ccc3nc(-c4ccccc4)[nH]c3c2)c(O)c1Br	33	0	0	35	53	37	0	42	0
Cc1ccccc1Nc1cc2ccccc2c(=O)[nH]1	21	-	0	0	74	59	19	45	-
OCc1ccccc1N=c1ssnc1Cl	0	-	0	0	0	0	-	-	-
Cn1nc(-c2ccccn2)nc2c(=O)n(C)c(=O)nc1-2	62	0	0	36	97	74	86	92	67	Fam108b inh=0
Cc1ccc(C(=O)N2CCC(n3nccc3NC(=O)c3ccccc3C)CC2)cn1	0	0	-	0	0	0	-	-	-
N=C1CCC(=N)c2c1c(O)c1ccccc1c2O	39	-	0	64	77	43	0	77	-
Cc1ccc(N2CC(C(=O)N3CCC(C(=O)Nc4nncs4)CC3)CC2=O)cc1 (centres undefined)	0	0	-	0	0	0	-	-	-
COc1ccc(CCNC2CC(=O)N(C)C2=O)cc1OC (centres undefined)	0	0	0	0	0	0	-	-	-
Cc1ccc(S(=O)(=O)/N=C2\C=C(Nc3cccc(C(=O)O)c3)C(=O)c3ccccc32)c(C)c1	35	0	-	0	93	66	49	91	50	Fam108b inh=0
COc1cc(/C=C2/C(=O)c3cccc([N+](=O)[O-])c3C2=O)c(Br)cc1O	27	62	0	32	47	0	40	55	-	Fam108b inh=45
Cn1ccnc1C(=O)c1ccccc1Cl	51.6	0	-	0	0	0	0	-	-
O=C1C(SCCO)=C(SCCO)C(=O)c2ccccc21	51	98	-	31	87	68	66	84	39	Fam108b inh=90
SMILES	Fam108B counter	PRMT1 inh	RBBP9 inh	PME-1 inh	GSTO1 inh	PAD4 FP inh	Fam108b confirm	GSTO1 confirm	PAD4 FP conf	others
Cc1ccc(S(=O)(=O)/N=C2\C=C(Nc3cccc(C(=O)O)c3)C(=O)c3ccccc32)cc1	50	0	-	0	90	63	60	85	46	Fam108b inh=0
O=C1C(Cl)=C(N2CCC(C(=O)O)CC2)C(=O)c2ccccc21	29	-	0	0	80	20	52	79	15	Fam108b inh=60
CCC(=O)Nc1c(C#N)c2nc3ccccc3nc2n1-c1ccccc1C	0	0	0	0	0	0	-	-	-
COc1cccc(CNC(=O)CCn2ccc3cc(S(=O)(=O)N4CCC(C)CC4)ccc32)c1	0	0	-	0	0	0	-	-	-
O=C(c1cccnc1)N1N=C(C2CC2)CC1(O)C(F)(F)F (centres undefined)	0	0	0	0	0	0	-	-	-
COc1cccc2c1C(=O)c1c(O)c3c(c(O)c1C2=O)C[C@@](O)(C(=O)CO)C[C@@H]3O[C@H]1C[C@H](N)[C@H](O)[C@H](C)O1	32	129	0	48	45	58	34	0	68	Fam108b inh=65
O=C(O)c1ccc(NC(=O)c2cccc(S(=O)(=O)Nc3ccc(C(=O)O)cc3)c2)cc1	0	0	-	0	0	0	-	-	-
CCOc1cc(-c2noc(-c3ccncc3)n2)cc(Br)c1OC	0	0	0	0	0	0	-	-	-
CC1(C(=O)NS(=O)(=O)C2CC2)CCCN(C(=O)c2cc3ccccc3s2)C1 (centres undefined)	-	0	-	-	-	-	-	-	-
COC(=O)c1cn[nH]c1N	0	0	0	0	0	0	-	-	-
CC1=CN2C(=N)/C(=C/c3ccco3)C(=O)N=C2S1	0	0	0	0	0	0	-	-	-
O=C1/C(=C/C=C/c2ccco2)SC(=S)N1NS(=O)(=O)c1ccccc1	53	53	0	0	0	65	0	-	0
Cc1ccc(CNCc2ccc3c(c2)OCO3)cc1	0	0	-	0	0	0	-	-	-
C=CC[C@]12CCc3ccccc3C1N(c1ccc(C(=O)OCC)cc1)C2=O (some centres undefined)	-	0	-	0	-	0	-	-	-
O=c1cc(-c2ccc(O)c(-c3c(O)cc(O)c4c(=O)cc(-c5ccc(O)cc5)oc34)c2)oc2cc(O)cc(O)c12	44	0	0	0	0	0	41	-	-	Fam108b inh=75
